Some of the results follow. Inconclusive results are not listed. A number with no mark means an inactive call. Active and inactive are the calls of the source.
Tests used:
[1] = target: Solute carrier family 12 member 5 (Homo sapiens) (UniProt Q9H2X9); assay: retest of KCC2 transport modulators without sodium – cell-based, HEK293 KCC2, thallium flux, secondary assay, confirmation (AID 1713;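 active = thallium flux slope above the same plate's solvent-only control mean plus 3 SD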); conditions: FluoZin2 fluorescence, at 10 µM, active compounds read high
Outline: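 Evaluation: F/F0 slope over 10–20 s post-thallium, baseline-normalized / Material: KCC2-expressing HEK cells / Detection: FluoZin2 fluorescence, 480/540 nm, 1 Hz / Times: 48 min dye loading / Medium: Sodium-free N-methylglucamine chloride buffer / Compound: 10 µM single dose, 0.1% DMSO / Control set: bumetanide and DMSO controls / Probe or stimulus: thallium sulfate stimulus buffer at pH 7.3 / Repeats: duplicates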

PubChem AID 1714 = conditions: HEK293-KCC2 + bumetanide/ouabain, thallium flux FluoZin2; at 10 µM; active compounds read high
Outline: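 Test system: HEK cells expressing the K-Cl cotransporter KCC2 | Compound: One dose, 10 µM, 0.1% DMSO | Replication: Duplicates | Evaluation: Normalized thallium flux slope | Detection: FluoZin2-AM (0.5 µM) fluorescence, 480 nm ex/540 nm em, 1 Hz kinetic imaging | Incubation: Overnight culture 37 °C, dye loading 48 min | Reagent: Thallium stimulus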

[2] = target: Solute carrier family 12 member 5 (Homo sapiens) (UniProt Q9H2X9); assay: retest of KCC2 transport modulation, ouabain-free – cell-based, HEK293 KCC2, thallium flux, FluoZin2, secondary assay 2, confirmation (AID 1715); conditions: HEK293-KCC2, thallium flux FluoZin2 fluorescence; at 10 µM; actives lie on both sides; F/F0 rise rate, 10–20 s post-thallium;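 note: raw slope with 0.1% DMSO as baseline and bumetanide as block control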
[3] = compound effects on native HEK Tl+ uptake – HEK cells, counterscreen 1, counter-screen for KCC2 modulator project, confirmation (AID 1716;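 active = thallium flux rate significantly above the same plate's solvent-only control wells, beyond their mean plus 3 SD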); conditions: HEK293 parental cells, thallium flux FluoZin2, ouabain; at 10 µM; baseline-ratio fluorescence slope, 10–20 s after thallium
[4] = target: Solute carrier family 12 member 5 (Homo sapiens) (UniProt Q9H2X9); assay: modulation of KCC2 thallium flux in HEK cells – cell-based, ouabain, retest, confirmation (AID 1717;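 active = thallium flux slope beyond 3 SD from same-plate DMSO control mean in most replicates, usually higher, sometimes lower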;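 note: slope of initial-normalized fluorescence between seconds 10 and 20 after thallium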); conditions: HEK293-KCC2, thallium flux FluoZin2 fluorescence, at 10 µM, bidirectional: low = inhibitor, high = activator
[5] = native HEK Tl+ uptake effects, second counter-screen – HEK cells, counterscreen 2, counter-screen for KCC2 modulator project, confirmation (AID 1718;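 active = thallium flux slope above the same plate's solvent-control mean plus 3 SD in both duplicate wells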;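 note: run without ouabain in cells lacking the KCC2 cotransporter; slope of fluorescence scaled to its starting value between 10 and 20 s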); conditions: HEK293 parental, thallium flux FluoZin-2 fluorescence slope; at 10 µM
Outline: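 Material: parental HEK cells. Medium: HBSS, 20 mM HEPES. Reagent: thallium sulfate stimulus, 12 mM in buffer, pH 7.3. Incubation: overnight cell culture at 37 °C, 48 min dye loading, compound before thallium. Signal: FluoZin-2 fluorescence kinetics. Read-out basis: thallium influx rate. Repeats: Per-replicate slope values.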

Solute carrier family 12 member 5 (Homo sapiens), sequence (Q9H2X9 whole entry, looked up): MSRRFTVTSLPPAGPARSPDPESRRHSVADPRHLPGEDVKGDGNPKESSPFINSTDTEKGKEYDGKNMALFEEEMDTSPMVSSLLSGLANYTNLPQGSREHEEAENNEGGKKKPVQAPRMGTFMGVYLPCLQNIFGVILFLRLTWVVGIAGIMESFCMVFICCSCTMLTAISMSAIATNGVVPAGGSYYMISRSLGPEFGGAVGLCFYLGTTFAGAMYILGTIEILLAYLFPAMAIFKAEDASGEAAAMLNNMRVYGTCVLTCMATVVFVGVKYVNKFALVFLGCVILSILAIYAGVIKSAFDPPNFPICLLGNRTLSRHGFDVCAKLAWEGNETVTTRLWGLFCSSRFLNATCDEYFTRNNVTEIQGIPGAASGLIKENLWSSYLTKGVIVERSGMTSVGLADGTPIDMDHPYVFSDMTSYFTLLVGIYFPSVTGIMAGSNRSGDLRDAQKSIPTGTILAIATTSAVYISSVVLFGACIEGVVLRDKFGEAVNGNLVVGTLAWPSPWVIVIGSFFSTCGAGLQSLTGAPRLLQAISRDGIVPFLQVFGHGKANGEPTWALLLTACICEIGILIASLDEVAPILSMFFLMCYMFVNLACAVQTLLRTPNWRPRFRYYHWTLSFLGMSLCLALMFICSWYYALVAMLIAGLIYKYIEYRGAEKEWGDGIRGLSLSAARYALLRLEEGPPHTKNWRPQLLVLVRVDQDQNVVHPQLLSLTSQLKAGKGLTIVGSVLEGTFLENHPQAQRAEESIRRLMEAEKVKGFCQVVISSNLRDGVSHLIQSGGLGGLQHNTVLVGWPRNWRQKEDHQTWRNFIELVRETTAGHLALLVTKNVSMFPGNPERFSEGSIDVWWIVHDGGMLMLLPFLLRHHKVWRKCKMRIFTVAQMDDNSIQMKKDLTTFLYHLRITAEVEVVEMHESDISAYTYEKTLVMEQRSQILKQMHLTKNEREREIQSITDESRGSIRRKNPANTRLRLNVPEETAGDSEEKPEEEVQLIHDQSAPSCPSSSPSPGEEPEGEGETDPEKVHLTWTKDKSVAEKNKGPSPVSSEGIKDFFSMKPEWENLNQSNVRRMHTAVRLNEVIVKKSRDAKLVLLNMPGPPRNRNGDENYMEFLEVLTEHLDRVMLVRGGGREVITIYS

SMILES	normalised thallium flux (F/F0 slope) [1]	normalized thallium flux (PubChem AID 1714)	normalized thallium flux [2]	thallium flux rate (normalised fluorescence) [3]	raw Tl+ flux slope (below DMSO = inhibition, above = activation) [4]	thallium flux slope [5]
CCc1c(SCCC(=O)O)nc2ccccc2c1C	0.00619	0.00439	0.0283	0.00913 (active)	0.0166	0.0104
O=C(COC(=O)c1cc([N+](=O)[O-])ccc1NCc1ccccc1)NC1CCCCC1	0.00664	0.00478	0.0252 (active)	0.00762	0.0168 (active)	0.0115
c1ccc2c(C[n+]3csc4ccccc43)cccc2c1	0.0079	0.0261 (active)	0.0399 (active)	0.0169 (active)	0.0315 (active)	0.0219 (active)
O=C(NC(CC(=O)N1CCN(c2ccccc2)CC1)c1ccccc1)c1ccccc1Cl (stereo unspecified)	0.00747	0.00528	0.0333	0.00637	0.019	0.00971
CCOc1ccc(NC(=O)CN(C)CC(=O)Nc2cccc(Cl)c2C)cc1OCC	0.00801	0.00595	0.0338	0.00749	0.0213	0.0107
Cc1ccc(C)c(NC(=S)NNC(=O)c2csc(C)c2)c1	0.0109	0.013 (active)	0.034	0.0173 (active)	0.0256 (active)	0.012
O=C(COC(=O)c1ccc(Oc2ccccc2)cc1)Nc1nnc(-c2ccccc2)o1	0.00704	0.0517 (active)	0.0474 (active)	0.0357 (active)	0.0424 (active)	0.0346 (active)
S=c1ccc2ccccc2[nH]1	0.0228 (active)	0.0237 (active)	0.0335	0.0196 (active)	0.0247 (active)	0.0209 (active)
NS(=O)(=O)c1ccc(NC(=S)NC(=O)c2cccnc2)cc1	0.00722	0.00594 (active)	0.0316	0.00846	0.019	0.0122
O=C(O)CCN(Cc1ccccc1)S(=O)(=O)c1c(Cl)cccc1Cl	0.00789	0.00499	0.027 (active)	0.00714	0.012 (active)	0.0112
Cc1nc(SCC(=O)N2CCc3ccccc3C2)c2c(C)c(C)sc2n1	0.0151	0.00522	0.0244 (active)	0.00764	0.0144	0.0108
COc1ccc(CN2CCCCC2C)cc1OC (stereo unspecified)	0.00901	0.00633	0.0321	0.00759	0.0191	0.011
CCn1c(=S)[nH]c2sc3c(c2c1=O)CCCCC3	0.0279 (active)	0.092 (active)	0.0959 (active)	0.0964 (active)	0.0856 (active)	0.1 (active)
CCn1c(SCc2ccccc2)nc2c(c1=O)SCC2	0.00954	0.00493	0.0352	0.00537 (active)	0.0198	0.00988
O=C(CN(c1cccc(Cl)c1)S(=O)(=O)c1ccccc1)NN=C1CCCC1	0.0069	0.00505	0.0271	0.00791	0.0178	0.00991
CCOc1ccc(C(=O)NCCCN2CCCC2=O)cc1	0.00821	0.00728	0.0335	0.00778	0.0225	0.0108
O=C(Cn1c(-c2ccc(Cl)cc2)noc1=O)N1CCN(c2ccccc2F)CC1	0.00839	0.00664	0.0245 (active)	0.00698		0.00981
O=C(N/N=C/c1ccc(Br)o1)c1cncc(Br)c1	0.0115 (active)	0.0326 (active)	0.0307	0.0124 (active)		0.0107 (active)
CSc1ncnc2sc(C)c(C)c12	0.00741	0.0121 (active)	0.0306	0.0146 (active)		0.0129 (active)
CCOc1cccc(/C=N/N2C(=O)CSC2=S)c1O	0.00656	0.0152 (active)	0.0319	0.0178 (active)		0.0167 (active)
